Source: PubChem BioAssay
Cneo AK release – Cryptococcus neoformans lysis via adenylate kinase release. C. neoformans lysis, adenylate kinase release luminescence, 4 h; normalised: neutral wells 0, clomiphene wells 100. lysis activity, % at 15 µM. 360,000 tested, 0.2% active. AID 651654;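 active means mean lysis activity across replicates of at least 80%, whatever share of replicates individually reach that level; inactive means mean lysis activity below 80%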
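Assay system: C. neoformans cells. Amount: yeast cell density of 5 × 10^6 cells/mL. Technique: AK luminescence. Buffer or medium: YPD. Times: static 4 h at 37 °C with compound, 1 h detection. Dosing: single-point compound dose. Read-out: lysis from increased AK signal.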
F508del corr – CFTR F508del correction in bronchial cells; AID 720511; CFBE cells, YFP halide quenching; stimulated with forskolin plus potentiator P3; % fluorescence drop versus neutral controls; 350,000 tested, 0.36% active; activity (quench increase), % at 7.58 µM;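 active means mean added fluorescence quench of at least 8% versus neutral control, with both replicates also reaching 8%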;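 further: cells transiently co-express mutant CFTR-F508del with the halide-sensitive YFP; corrector assay measuring rescue of mutant channel to the surface after 24 h compound exposure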
HIV Env fusion – blocks HIV Env-driven cell-cell fusion. HeLa-JRFL Env/CEM21 cell fusion, luciferase. 360,000 tested, 1.1% active. inhibition, % at 12.3 µM. AID 651610;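 active means mean replicate inhibition score of at least 50 and every replicate individually at or above 50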
miR-122 sensor – inhibitors of miR-122 in Huh7 cells; Huh7 miR-122 Renilla luciferase sensor, 48 h; neutral wells = 0, positive control = 100; activation (reporter increase), % at 12.5 µM; 340,000 tested, 0.3% active; AID 602342;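 active means mean replicate activation score at least 90 and every replicate individually at or above 90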;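 further: higher luciferase means less miR-122 activity so hits act as miR-122 inhibitors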
GSIS activator – GLuc luminescence reporter in INS-1E cells, primary screen for activators of glucose-dependent secretion of insulin | INS-1E GLuc reporter insulin secretion, 2-3 h | 370,000 tested, 0.61% active | AID 743287 | activation, % at 16.6 µM;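 active means lowest replicate activation of at least 40%, so every replicate reaches that level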
Ecoli rRNA inh – selective bacterial rRNA inhibition in E. coli; E. coli WT GFP vs humanized-ribosome RFP mutants, fluorescence, 24 h; hits give low values; DMSO median 0, no signal -100; 350,000 tested, 1.6% active; AID 720706; GFP signal change (wild-type ribosome), % (test concentration not listed);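 active means significant combined selectivity score with lowered wild-type GFP, culture density cut under 30%, mutant RFP and density less affected; inactive means any of these conditions unmet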
Each line names hits and unclear results; the compound was inactive in the other large screens; [ ] = dose if it differs, or a comment. Hits are enriched below; roughly 3.1% of the tested compounds scored in any of these assays.

C=CCOC(=O)[C@H]1[C@@H]2C(=O)O[C@@H](c3ccccc3)[C@@H](c3ccccc3)N2[C@@H](c2ccc(OCCOC(=O)[C@H]3C[C@H]4C(=O)N[C@@H](Cc5ccccc5)C(=O)N4[C@H]3c3ccc(O)cc3)cc2)[C@]12C(=O)Nc1ccc(I)cc12	none (no result: miR-122 sensor, GSIS activator, Ecoli rRNA inh)
CCS(=O)(=O)NCC[C@H]1CC[C@@H](NS(=O)(=O)c2ccccc2C)[C@@H](CO)O1	none (no result: miR-122 sensor)
Cc1cccc(C)c1NC(=O)Nc1nc(C(N)c2ccccc2Cl)cs1 (centres undefined)	none
COc1ccc(C)cc1NC(=O)CN1CCN(S(=O)(=O)c2ccc(C(C)C)cc2)CC1	none (no result: F508del corr, HIV Env fusion, GSIS activator, Ecoli rRNA inh)
O=C(NCC1CCCO1)C1CCC(N2C(=O)c3ccccc3C2=O)CC1 (centres undefined)	GSIS activator 80.6 (no result: F508del corr, Ecoli rRNA inh)
NCC[C@@H]1CC[C@H](NC(=O)c2ccccc2F)[C@H](CO)O1	none (no result: HIV Env fusion, miR-122 sensor)
S=c1[nH]nc(-c2cc(-c3ccccc3)n[nH]2)n1/N=C/c1ccc(Cl)cc1	none (no result: GSIS activator)
Cc1cc(C(=O)Nc2cccc3c2O[C@H](CN(C)C(=O)Nc2ccc(F)cc2)[C@H](C)CN([C@H](C)CO)C3=O)n(C)n1	none (no result: HIV Env fusion)
COc1ccc(CCN2C(=O)c3[nH]nc(-c4ccccc4O)c3C2c2ccccc2)cc1OC (centres undefined)	HIV Env fusion 147 (no result: F508del corr, GSIS activator, Ecoli rRNA inh)
O=C(C1CC1)N1[C@@H](CO)[C@@H]2c3ccccc3N(S(=O)(=O)c3ccc(F)cc3)C[C@@H]21	none (no result: HIV Env fusion)
CN(C)C(=O)[C@@H]1[C@@H](CO)[C@@H]2Cn3c(ccc(-c4ccc(F)cc4)c3=O)[C@@H]2N1C(=O)c1ccccn1	none (no result: HIV Env fusion)
COc1ccc(NS(=O)(=O)c2ccc(N3CCOCC3)c(NC(=O)c3cccc(F)c3)c2)cc1	miR-122 sensor 190 (no result: Cneo AK release, F508del corr, Ecoli rRNA inh)
CSc1ccc(S(=O)(=O)NC2CCCCCC2)cc1	miR-122 sensor 103 (no result: F508del corr, HIV Env fusion, GSIS activator, Ecoli rRNA inh)
C[C@@H]1CN([C@H](C)CO)C(=O)Cc2cc(NC(=O)Nc3ccc(C(F)(F)F)cc3)ccc2O[C@@H]1CN(C)C(=O)Nc1cccc2ccccc12	miR-122 sensor 112[16.7 µM]
CC(c1ccccc1)n1c(SCC(=O)N2CC(=O)Nc3ccccc32)nc2ccccc2c1=O (centres undefined)	none (no result: Cneo AK release, F508del corr, miR-122 sensor, Ecoli rRNA inh)
C=CC[C@H](CC(=O)NCCO)C(=O)N[C@H](COC(=O)[C@@H](CC=C)Cc1ccc(F)cc1)Cc1ccccc1	HIV Env fusion 59
COc1cc(NC(=S)Nc2cccc(C)n2)cc(OC)c1OC	none (no result: Cneo AK release, miR-122 sensor)
CC(=O)c1cccc(NC(=O)Nc2cnn(Cc3ccc(F)cc3)c2)c1	Ecoli rRNA inh -22 (no result: Cneo AK release, HIV Env fusion, miR-122 sensor)
COCCCNC(=O)CSc1c2c(nc3ccc(Cl)cc13)CCCC2	Ecoli rRNA inh -23 (no result: Cneo AK release, F508del corr, miR-122 sensor)
CC(=O)n1c2c(c3ccccc31)OC(N)=C(C#N)C2c1ccc(C(C)C)cc1 (centres undefined)	Ecoli rRNA inh -15 (no result: Cneo AK release, HIV Env fusion)
S=C(c1ccc(Br)cc1)N1CCN(Cc2ccccc2)CC1	Ecoli rRNA inh -22 (no result: HIV Env fusion)
CC(=O)c1c(C)oc2ccc(NS(=O)(=O)c3ccc(F)cc3C)cc12	GSIS activator 223
NC(=O)C1CCN(C2=C(NS(=O)(=O)c3ccc(Cl)cc3)C(=O)c3ccccc3C2=O)CC1	Ecoli rRNA inh -21 (no result: Cneo AK release, miR-122 sensor)
CCCCCCc1cc2cc(C(=O)Nc3cccc(OC)c3)c(=O)oc2cc1O	GSIS activator 68 (no result: F508del corr, Ecoli rRNA inh)
CC(C)CC#Cc1ccc2c(c1)O[C@H](CN(C)C(=O)c1ccccn1)[C@H](C)CN([C@H](C)CO)S2(=O)=O	none
COC(=O)c1cc2nc(-c3ccc(OC)c(OC)c3)cc(C(F)(F)F)n2n1	none (no result: F508del corr, HIV Env fusion, GSIS activator, Ecoli rRNA inh)
CC(=O)N(CC(C)C)C[C@H]1[C@@H](c2ccc(C3=CCCC3)cc2)[C@@H](CO)N1C(C)=O	none (no result: HIV Env fusion)
O=C(O)c1ccc(N2C(=O)C3C4c5ccccc5C(Br)(c5ccccc54)C3C2=O)cc1 (centres undefined)	Ecoli rRNA inh -36 (no result: Cneo AK release, miR-122 sensor)
CCOC(=O)c1ccoc1CN1CCN(S(=O)(=O)c2ccc(C)c(C)c2)CC1	Ecoli rRNA inh -20
CCCNC(=O)C[C@@H]1CC[C@H]2[C@H](COc3ccc(NC(=O)Cc4cccs4)cc3C(=O)N2C)O1	miR-122 sensor 207[16.7 µM]
Cc1cc(C)c(COCc2cc(/C=N/O)c(C)cc2C)cc1/C=N/O	Ecoli rRNA inh -36 (no result: HIV Env fusion)
COc1ccc2c(c1)OC[C@H]1[C@H]2N2C(=O)CN(Cc3ccc(F)cc3)C(=O)[C@@]2(C)[C@H]1c1ccccc1	none
CCCCCCCC(=O)OCC(COC(=O)CCCCCCC)OC(=O)CCCCCCC	none (no result: HIV Env fusion)
O=S(=O)(c1ccc(F)cc1)N1CC[C@@H]2[C@@H](CO)Nc3ccc(-c4ccc(F)cc4)cc3[C@@H]21	F508del corr 16 (no result: HIV Env fusion)
COc1ccc(CNC(=O)C[C@@H]2C[C@@H]3c4cc(NC(=O)NC5CCCC5)ccc4O[C@@H]3[C@H](CO)O2)cc1	none (no result: HIV Env fusion)
CC(C)C[C@@H](C(=O)O)N(Cc1cccc(CN([C@@H](CC(C)C)C(=O)O)S(C)(=O)=O)c1)S(C)(=O)=O	HIV Env fusion 61
O=C(NCc1cccc(Cl)c1)c1ccc2c(c1)SC1=NS(=O)(=O)CCN12	none (no result: Cneo AK release, miR-122 sensor, GSIS activator)
Cc1ccc(SC(C)C(=O)NC(N)=O)c(C)c1 (centres undefined)	GSIS activator 41 (no result: Cneo AK release, miR-122 sensor)
COc1cc(C(=O)N2CCN(c3ncnc4sc(C)c(C)c34)CC2)cc(OC)c1OC	HIV Env fusion 82 (no result: F508del corr, GSIS activator, Ecoli rRNA inh)
COc1ccc(OC)c(S(=O)(=O)N2CCNCC2)c1	miR-122 sensor 172
C[C@H](CO)N1C[C@H](C)[C@H](CN(C)C(=O)NC2CCCC2)Oc2ncc(-c3cccc(C(F)(F)F)c3)cc2C1=O	none
CCN(CC)CCOC(=O)C(Cc1ccco1)Cc1cccc2ccccc12 (centres undefined)	Ecoli rRNA inh -34
Cc1ccc(S(=O)(=O)NN2C(=O)/C(=C/c3cccs3)SC2=S)cc1	Ecoli rRNA inh -34
COc1ccc(-c2nc(CS(=O)CC(=O)NC(C)CCc3ccccc3)c(C)o2)cc1OC (centres undefined)	GSIS activator 49
CC(Oc1ccc(Cl)cc1Cl)C(=O)Nc1ccc2oc(-c3ccncc3)nc2c1 (centres undefined)	HIV Env fusion 64 (no result: F508del corr, GSIS activator, Ecoli rRNA inh)
Cc1noc(C)c1S(=O)(=O)N(C)C[C@@H]1OCCCC[C@@H](C)Oc2ccc(NC(=O)c3ccccc3)cc2C(=O)N([C@@H](C)CO)C[C@H]1C	none
Cc1cccc(COC[C@H](CC(C)C)N2CCN(C(=O)c3ccc(C(C)(C)C)cc3)CCC2=O)c1	none (no result: Cneo AK release, miR-122 sensor)
Nc1cc(Nc2ccc(Br)cc2)nc(N)n1	Ecoli rRNA inh -44 (no result: Cneo AK release, miR-122 sensor)
O=C(Nc1ccc2c(c1)[C@H]1C[C@@H](CC(=O)N3CCc4ccccc4C3)O[C@@H](CO)[C@H]1O2)C1CCC1	none
CN1C(=O)c2cc(NC(=O)NC3CCCC3)ccc2OC[C@@H]2O[C@H](CC(=O)O)CC[C@@H]21	none (no result: HIV Env fusion)
C[C@H](CO)N1C[C@H](C)[C@H](CN(C)Cc2ccc(C(F)(F)F)cc2)OCCCC[C@H](C)Oc2ccc(NC(=O)Cc3ccccc3)cc2C1=O	HIV Env fusion 72[16.7 µM]
CCOC(=O)N1CCN(c2ncnc3c2[nH]c2ccc(OC)cc23)CC1	none (no result: F508del corr, GSIS activator, Ecoli rRNA inh)
